Results from ChEMBL document CHEMBL3745670, “Synthesis and biological evaluation of novel lipoamino acid derivatives” (Bioorg Med Chem Lett, 2016).
In brackets after ≈: the same amount, converted by molar mass. One block for each molecule: values may come before it.

Columns and labels:
[1] = test system: Micrococcus luteus; experiment: Antibacterial activity against Micrococcus luteus MTCC 2470 after 24 hrs by well diffusion assay; type: functional; details: MTCC 2470, 24 h
[2] = test system: Staphylococcus aureus; experiment: Antibacterial activity against Staphylococcus aureus MTCC 96 after 24 hrs by well diffusion assay; type: functional; details: MTCC 96, 24 h
[3] = test system: Staphylococcus aureus; experiment: Antibacterial activity against Staphylococcus aureus MLS-16 MTCC 2940 after 24 hrs by well diffusion assay; type: functional; details: MLS-16 MTCC 2940, 24 h
[4] = test system: Candida albicans; experiment: Antifungal activity against Candida albicans MTCC 3017 after 24 hrs by well diffusion assay; type: functional; details: MTCC 3017, 24 h
In short: (§1)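 Well diffusion screen against Candida and related fungal strains. Read-out is MIC in µg/mL, with miconazole as the reference drug.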

[5] = test system: Bacillus subtilis; experiment: Antibacterial activity against Bacillus subtilis MTCC 121 after 24 hrs by well diffusion assay; type: functional; details: MTCC 121, 24 h
[6] = test system: Escherichia coli; experiment: Antibacterial activity against Escherichia coli MTCC 739 after 24 hrs by well diffusion assay; type: functional; details: MTCC 739, 24 h
[7] = test system: Raoultella planticola; experiment: Antibacterial activity against Klebsiella planticola MTCC 530 after 24 hrs by well diffusion assay; type: functional; details: MTCC 530, 24 h
[8] = test system: Pseudomonas aeruginosa; experiment: Antibacterial activity against Pseudomonas aeruginosa MTCC 2453 after 24 hrs by well diffusion assay; type: functional; details: MTCC 2453, 24 h
[9] = test system: Micrococcus luteus; experiment: Bactericidal activity against Micrococcus luteus MTCC 2470 after 24 hrs; type: functional; details: MTCC 2470, 24 h
In short: (§2)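 Minimum bactericidal concentration was determined on four Gram-positive strains, for the compounds active in the preliminary antibacterial screen.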

[10] = test system: Staphylococcus aureus; experiment: Bactericidal activity against Staphylococcus aureus MTCC 96 after 24 hrs; type: functional; details: MTCC 96, 24 h; in short: as §2
[11] = test system: Staphylococcus aureus; experiment: Bactericidal activity against Staphylococcus aureus MLS-16 MTCC 2940 after 24 hrs; type: functional; details: MLS-16 MTCC 2940, 24 h; in short: as §2
[12] = test system: Bacillus subtilis; experiment: Bactericidal activity against Bacillus subtilis MTCC 121 after 24 hrs by well diffusion assay; type: functional; details: MTCC 121, 24 h; in short: as §2
[13] = test system: Micrococcus luteus; experiment: Antibiofilm activity against Micrococcus luteus MTCC 2470 after 24 hrs by crystal violet staining based method; type: functional, organism-based; details: MTCC 2470, 24 h
In short: (§3)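 Biofilm inhibition was tested on the four Gram-positive strains, using crystal violet staining.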

[14] = test system: Staphylococcus aureus; experiment: Antibiofilm activity against Staphylococcus aureus MTCC 96 after 24 hrs by crystal violet staining based method; type: functional, organism-based; details: MTCC 96, 24 h; in short: as §3
[15] = test system: Staphylococcus aureus; experiment: Antibiofilm activity against Staphylococcus aureus MLS-16 MTCC 2940 after 24 hrs by crystal violet staining based method; type: functional, organism-based; details: MLS-16 MTCC 2940, 24 h; in short: as §3
[16] = test system: Bacillus subtilis; experiment: Antibiofilm activity against Bacillus subtilis MTCC 121 after 24 hrs by well diffusion assay by crystal violet staining based method; type: functional, organism-based; details: MTCC 121, 24 h; in short: as §3
[17] = test system: Candida albicans; experiment: Antifungal activity against Candida albicans MTCC 183 after 24 hrs by well diffusion assay; type: functional; details: MTCC 183, 24 h; in short: as §1
[18] = test system: Candida albicans; experiment: Antifungal activity against Candida albicans MTCC 227 after 24 hrs by well diffusion assay; type: functional; details: MTCC 227, 24 h; in short: as §1
[19] = test system: Candida albicans; experiment: Antifungal activity against Candida albicans MTCC 854 after 24 hrs by well diffusion assay; type: functional; details: MTCC 854, 24 h; in short: as §1
[20] = test system: Candida albicans; experiment: Antifungal activity against Candida albicans MTCC 1637 after 24 hrs by well diffusion assay; type: functional; details: MTCC 1637, 24 h; in short: as §1
[21] = test system: Candida albicans; experiment: Antifungal activity against Candida albicans MTCC 3018 after 24 hrs by well diffusion assay; type: functional; details: MTCC 3018, 24 h; in short: as §1
[22] = test system: Candida albicans; experiment: Antifungal activity against Candida albicans MTCC 3958 after 24 hrs by well diffusion assay; type: functional; details: MTCC 3958, 24 h; in short: as §1
[23] = test system: Candida albicans; experiment: Antifungal activity against Candida albicans MTCC 4748 after 24 hrs by well diffusion assay; type: functional; details: MTCC 4748, 24 h; in short: as §1
[24] = test system: Candida albicans; experiment: Antifungal activity against Candida albicans MTCC 7315 after 24 hrs by well diffusion assay; type: functional; details: MTCC 7315, 24 h; in short: as §1
[25] = test system: Candida parapsilosis; experiment: Antifungal activity against Candida parapsilosis MTCC 1744 after 24 hrs by well diffusion assay; type: functional; details: Lodderomyces parapsilosis, MTCC 1744, 24 h; in short: as §1
[26] = test system: [Candida] aaseri; experiment: Antifungal activity against Candida aaseri MTCC 1962 after 24 hrs by well diffusion assay; type: functional; details: Yamadazyma aaseri, MTCC 1962, 24 h; in short: as §1
[27] = test system: Nakaseomyces glabratus; experiment: Antifungal activity against Candida glabrata MTCC 3019 after 24 hrs by well diffusion assay; type: functional; details: MTCC 3019, 24 h; in short: as §1
[28] = test system: Pichia kudriavzevii; experiment: Antifungal activity against Pichia kudriavzevii MTCC 3020 after 24 hrs by well diffusion assay; type: functional; details: MTCC 3020, 24 h; in short: as §1
[29] = test system: Pichia sporocuriosa; experiment: Antifungal activity against Issatchenkia hanoiensis MTCC 4755 after 24 hrs by well diffusion assay; type: functional; details: MTCC 4755, 24 h; in short: as §1
[30] = Cytotoxicity against human DU145 cells by MTT assay; type: functional, cell-based; details: DU-145
[31] = test system: HepG2; experiment: Cytotoxicity against human HepG2 cells by MTT assay; type: functional, cell-based
[32] = Cytotoxicity against human SKOV3 cells by MTT assay; type: functional, cell-based; details: SK-OV-3
[33] = test system: MDA-MB-231; experiment: Cytotoxicity against human MDA-MB-231 cells by MTT assay; type: functional, cell-based
[34] = test system: Candida parapsilosis; experiment: Inhibition of ergosterol biosynthesis in Candida parapsilosis MTCC 1744 assessed as mean ergosterol content at 2 ug/ml after 20 hrs by spectrophotometric analysis (Rvb=1.62 +/- 0.08 ug/ml); type: functional
[35] = test system: Candida parapsilosis; experiment: Inhibition of ergosterol biosynthesis in Candida parapsilosis MTCC 1744 assessed as mean ergosterol content at 4 ug/ml after 20 hrs by spectrophotometric analysis (Rvb=1.62 +/- 0.08 ug/ml); type: functional
[36] = test system: Candida parapsilosis; experiment: Inhibition of ergosterol biosynthesis in Candida parapsilosis MTCC 1744 assessed as mean ergosterol content at 8 ug/ml after 20 hrs by spectrophotometric analysis (Rvb=1.62 +/- 0.08 ug/ml); type: functional
[37] = test system: Candida parapsilosis; experiment: Inhibition of ergosterol biosynthesis in Candida parapsilosis MTCC 1744 assessed as mean ergosterol content at 16 ug/ml after 20 hrs by spectrophotometric analysis (Rvb=1.62 +/- 0.08 ug/ml); type: functional

MIC [1]: 7.8 µg/mL (≈ 16.5 µM) | MIC [2]: 15.6 µg/mL (≈ 32.9 µM) | MIC [3]: 7.8 µg/mL (≈ 16.5 µM) | MIC [4]: 7.8 µg/mL (≈ 16.5 µM) | MIC [5]: 3.9 µg/mL (≈ 8.23 µM) | MIC [6]: > 125 µg/mL | MIC [8]: > 125 µg/mL | IC50 [13]: 4.1 µM | IC50 [14]: 9.3 µM | IC50 [15]: 3.2 µM | IC50 [16]: 2.8 µM | MIC [17]: 7.8 µg/mL (≈ 16.5 µM) | MIC [18]: 15.6 µg/mL (≈ 32.9 µM) | MIC [19]: 31.2 µg/mL (≈ 65.9 µM) | MIC [20]: 31.2 µg/mL (≈ 65.9 µM) | MIC [21]: 15.6 µg/mL (≈ 32.9 µM) | MIC [22]: 7.8 µg/mL (≈ 16.5 µM) | MIC [23]: 15.6 µg/mL (≈ 32.9 µM) | MIC [24]: 15.6 µg/mL (≈ 32.9 µM) | MIC [25]: 7.8 µg/mL (≈ 16.5 µM) | MIC [26]: 15.6 µg/mL (≈ 32.9 µM) | MIC [27]: 31.2 µg/mL (≈ 65.9 µM) | MIC [28]: 15.6 µg/mL (≈ 32.9 µM) | MIC [29]: 15.6 µg/mL (≈ 32.9 µM)
Compound: CCCCCCCCC(CCCCCCCCC(=O)OC)SCC(=O)N[C@@H](C)C(=O)OC (stereo partly drawn)
MIC [7]: > 125 µg/mL | MBC [9]: 7.8 µg/mL (≈ 16.5 µM) | MBC [10]: 31.2 µg/mL (≈ 65.9 µM) | MBC [11]: 15.6 µg/mL (≈ 32.9 µM) | MBC [12]: 7.8 µg/mL (≈ 16.5 µM) | MFC [17]: 15.6 µg/mL (≈ 32.9 µM) | MFC [18]: 31.2 µg/mL (≈ 65.9 µM) | MFC [19]: 62.5 µg/mL (≈ 132 µM) | MFC [20]: 31.2 µg/mL (≈ 65.9 µM) | MFC [21]: 31.2 µg/mL (≈ 65.9 µM) | MFC [22]: 15.6 µg/mL (≈ 32.9 µM) | MFC [23]: 15.6 µg/mL (≈ 32.9 µM) | MFC [24]: 31.2 µg/mL (≈ 65.9 µM) | MFC [25]: 7.8 µg/mL (≈ 16.5 µM) | MFC [26]: 31.2 µg/mL (≈ 65.9 µM) | MFC [27]: 31.2 µg/mL (≈ 65.9 µM) | MFC [28]: 15.6 µg/mL (≈ 32.9 µM) | MFC [29]: 31.2 µg/mL (≈ 65.9 µM) | IC50 [30]: 154 µM | IC50 [31]: 102 µM | IC50 [32]: 114 µM | IC50 [33]: 98.7 µM | Activity [34]: 1.41 µg/mL | Activity [35]: 0.63 µg/mL | Activity [36]: 0.38 µg/mL | Activity [37]: 0.11 µg/mL

Compound: COc1cccc2c1C(=O)c1c(O)c3c(c(O)c1C2=O)C[C@@](O)(C(=O)CO)C[C@@H]3O[C@H]1C[C@H](N)[C@H](O)[C@H](C)O1 [DOXORUBICIN]
IC50 [31]: 0.8 µM | IC50 [32]: 0.8 µM | IC50 [33]: 0.7 µM
